Assay results: ChEMBL document CHEMBL1649117, “GRL-02031, a novel nonpeptidic protease inhibitor (PI) containing a stereochemically defined fused cyclopentanyltetrahydrofuran potent against multi-PI-resistant human immunodeficiency virus type 1 in vitro” (Antimicrob Agents Chemother, 2009)

Tests used:
[1] = test system: Human immunodeficiency virus 1; assay: Antiviral activity against HIV1 subtype E 92TH019 infected in human PHA-PBM cells after 7 days by MTT assay; assay type: functional, organism-based; conditions: Human immunodeficiency virus 1, subtype E 92TH019, PBMC, 168 h
[2] = test system: Human immunodeficiency virus 1; assay: Antiviral activity against HIV1 subtype C 97ZA003 infected in human PHA-PBM cells after 7 days by MTT assay; assay type: functional, organism-based; conditions: Human immunodeficiency virus 1, subtype C 97ZA003, PBMC, 168 h
[3] = test system: Human immunodeficiency virus 2; assay: Antiviral activity against HIV2 EHO infected in human MT2 cells after 7 days by MTT assay; assay type: functional, organism-based; conditions: Human immunodeficiency virus 2, EHO, MT2, 168 h
[4] = test system: Human immunodeficiency virus 1; assay: Ratio of EC50 for ritonavir to compound against HIV1 NL4-3 harboring V82I mutation in protease encoding region infected in human […] cells; assay type: functional
[5] = test system: Human immunodeficiency virus 1; assay: Ratio of EC50 for indinavir to compound against HIV1 NL4-3 harboring I84V mutation in protease encoding region infected in human […] cells; assay type: functional
[6] = test system: Human immunodeficiency virus 1; assay: Ratio of EC50 for ritonavir to compound against HIV1 NL4-3 harboring V82I/I85V mutation in protease encoding region infected in human […] cells; assay type: functional
[7] = test system: Human immunodeficiency virus 1; assay: Ratio of EC50 for ritonavir to compound against HIV1 NL4-3 harboring I84V/I85V mutation in protease encoding region infected in human […] cells; assay type: functional
[8] = test system: Human immunodeficiency virus 1; assay: Ratio of EC50 for ritonavir to compound against HIV1 NL4-3 harboring L10F/I47V/V82I/I85V mutation in protease encoding region infected in human […] cells; assay type: functional
[9] = test system: Human immunodeficiency virus 1; assay: Ratio of EC50 for amprenavir to compound against HIV1 NL4-3 harboring L10F/M46I/I47V/V82I/I85V mutation in protease encoding region infected in human […] cells; assay type: functional
[10] = test system: Human immunodeficiency virus 1; assay: Ratio of EC50 for saquinavir to compound against HIV1 NL4-3 harboring G48V mutation in protease encoding region infected in human […] cells; assay type: functional
[11] = test system: Human immunodeficiency virus 1; assay: Ratio of EC50 for amprenavir to compound against HIV1 NL4-3 harboring I50V mutation in protease encoding region infected in human […] cells; assay type: functional
[12] = test system: Human immunodeficiency virus 1; assay: Antiviral activity against HIV1 NL4-3 harboring L33F mutation in protease encoding region infected in human […] cells assessed as inhibition of p24 Gag protein production by ELISA; assay type: functional, organism-based; conditions: Human immunodeficiency virus 1, NL4-3
Outline: (§1)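 Protease PCR fragments (ApaI/SmaI) were cloned into pHIV-1NLSma, and virions were harvested from transfected 293T cells over 48 h. MT-4 target cells (10^5/ml) were infected with 100 TCID50s, with or without drug, at 37°C. Day-7 supernatant p24 Gag was read by chemiluminescent enzyme immunoassay.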

[13] = test system: Human immunodeficiency virus 1; assay: Antiviral activity against HIV1 NL4-3 harboring I85V mutation in protease encoding region infected in human […] cells assessed as inhibition of p24 Gag protein production by ELISA; assay type: functional, organism-based; conditions: Human immunodeficiency virus 1, NL4-3; outline: as §1
[14] = test system: Human immunodeficiency virus 1; assay: Antiviral activity against HIV1 NL4-3 harboring V82I/I85V mutation in protease encoding region infected in human […] cells assessed as inhibition of p24 Gag protein production by ELISA; assay type: functional, organism-based; conditions: Human immunodeficiency virus 1, NL4-3; outline: as §1
[15] = test system: Human immunodeficiency virus 1; assay: Antiviral activity against HIV1 NL4-3 harboring L10F/M46I/I47V/V82I/I85V mutation in protease encoding region infected in human […] cells assessed as inhibition of p24 Gag protein production by ELISA; assay type: functional, organism-based; conditions: Human immunodeficiency virus 1, NL4-3; outline: as §1
[16] = test system: Human immunodeficiency virus 1; assay: Ratio of EC50 for HIV1 NL4-3 harboring M46I mutation in protease encoding region infected in human […] cells to EC50 for HIV1 NL4-3 infected in human MT4 cells; assay type: functional
[17] = test system: Human immunodeficiency virus 1; assay: Ratio of EC50 for HIV1 NL4-3 harboring Q58E mutation in protease encoding region infected in human […] cells to EC50 for HIV1 NL4-3 infected in human MT4 cells; assay type: functional
[18] = test system: Human immunodeficiency virus 1; assay: Ratio of EC50 for HIV1 NL4-3 harboring I84V/I85V mutation in protease encoding region infected in human […] cells to EC50 for HIV1 NL4-3 infected in human MT4 cells; assay type: functional
[19] = test system: Human immunodeficiency virus 1; assay: Ratio of EC50 for HIV1 NL4-3 harboring D30N mutation in protease encoding region infected in human […] cells to EC50 for HIV1 NL4-3 infected in human MT4 cells; assay type: functional
[20] = test system: Human immunodeficiency virus 1; assay: Ratio of EC50 for HIV1 NL4-3 harboring L90M mutation in protease encoding region infected in human […] cells to EC50 for HIV1 NL4-3 infected in human MT4 cells; assay type: functional
[21] = test system: Human immunodeficiency virus 1; assay: Ratio of EC50 for ritonavir to compound against HIV1 NL4-3 harboring M46I mutation in protease encoding region infected in human […] cells; assay type: functional

With `COc1ccc(S(=O)(=O)N(C[C@@H]2CCC(=O)N2)C[C@@H](O)[C@H](Cc2ccccc2)NC(=O)O[C@@H]2C[C@@H]3CCO[C@@H]3C2)cc1` as the compound, how does the EC50 [1] read?
The EC50 was 15 nM.

And the EC50 [2]?
The EC50 was 15 nM.

What about the EC50 [3] of the same compound?
Its EC50 is 600 nM.

And the “Ratio EC50” value [4]?
Its value is 1.5.

And the “Ratio EC50” value [5]?
The value was 2.2.

And the “Ratio EC50” value [6]?
Its value is 1.6.

And the “Ratio EC50” value [7]?
Its value is 14.8.

And the “Ratio EC50” value [8]?
The value was 1.9.

And the “Ratio EC50” value [9]?
Its value is 10.

And the “Ratio EC50” value [10]?
The value was 5.1.

What about the “Ratio EC50” value [11] of the same compound?
The value was 1.2.

And the EC50 [12]?
Its EC50 is 28 nM.

What about the EC50 [13] of the same compound?
The EC50 was 24 nM.

What about the EC50 [14] of the same compound?
Its EC50 is 35 nM.

And the EC50 [15]?
Its EC50 is greater than 1000 nM.

And the “Ratio EC50” value [16]?
Its value is 1.2.

What about the “Ratio EC50” value [17] of the same compound?
The value was 1.4.

What about the “Ratio EC50” value [18] of the same compound?
The value was 4.2.

What about the “Ratio EC50” value [19] of the same compound?
The value was 0.9.

And the “Ratio EC50” value [20]?
Its value is 1.4.

And the “Ratio EC50” value [21]?
The value was 1.2.
